LMPTP block – LMPTP (human) inhibition. recombinant LMPTP-A, OMFP fluorogenic substrate, fluorescence intensity. inhibition, % at 20 µM. hit rate 0.22% among 360,000;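 active means compounds that cut the enzyme signal by at least half of the control window in the single-dose screen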
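test system = LMPTP-A | amount = 0.625 nM LMPTP-A final | reagent = fluorogenic phosphatase substrate OMFP at 400 µM final | incubation = 50 min at room temperature | benchmarks = no-enzyme low control, uninhibited high control | medium = Bis-Tris pH 6.0, DTT, detergent | signal = fluorescence intensity of OMFP turnover product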
Scp-1 inhibitor – Scp-1 (human) phosphatase inhibition. Q9GZU7. Recombinant Scp1, phosphopeptide, malachite green phosphate absorbance. inhibition, % at 20 µM. hit rate 0.88% among 340,000;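 active means inhibition above about 50% at 20 µM, limit read from the data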
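Incubation: 45 min enzyme reaction at room temperature / System: truncated SCP-1 phosphatase (76-261aa) / Reagent: Phospho 17-mer peptide substrate / Buffer or medium: Acidic Tris acetate buffer with magnesium and detergent / Signal: absorbance at 630 nm / Doses: one concentration, 20 µM, with 1.0% DMSO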
DNMT1 block – blocks human DNA methyltransferase DNMT1. P26358. DNMT1 molecular beacon, Hinp1I cleavage, fluorescence. inhibition (reported as % activation of signal), % at 10 µM. hit rate 0.83% among 360,000. AID 588458; in the data active means inhibition above about 50%
GRK2 inh – inhibitors of human GRK2 displacing RNA aptamer. P25098. bead flow cytometry, FAM-aptamer displacement from GRK2. inhibition of aptamer binding, % at 10 µM. hit rate 0.59% among 330,000. AID 488847;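 active means inhibition of aptamer binding above 40%, roughly 3 SD of noise, on plates passing a quality check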;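 further: median bead fluorescence of bound FAM aptamer so fluorescent compounds give negative values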
Target sequence (P25098 whole entry, looked up): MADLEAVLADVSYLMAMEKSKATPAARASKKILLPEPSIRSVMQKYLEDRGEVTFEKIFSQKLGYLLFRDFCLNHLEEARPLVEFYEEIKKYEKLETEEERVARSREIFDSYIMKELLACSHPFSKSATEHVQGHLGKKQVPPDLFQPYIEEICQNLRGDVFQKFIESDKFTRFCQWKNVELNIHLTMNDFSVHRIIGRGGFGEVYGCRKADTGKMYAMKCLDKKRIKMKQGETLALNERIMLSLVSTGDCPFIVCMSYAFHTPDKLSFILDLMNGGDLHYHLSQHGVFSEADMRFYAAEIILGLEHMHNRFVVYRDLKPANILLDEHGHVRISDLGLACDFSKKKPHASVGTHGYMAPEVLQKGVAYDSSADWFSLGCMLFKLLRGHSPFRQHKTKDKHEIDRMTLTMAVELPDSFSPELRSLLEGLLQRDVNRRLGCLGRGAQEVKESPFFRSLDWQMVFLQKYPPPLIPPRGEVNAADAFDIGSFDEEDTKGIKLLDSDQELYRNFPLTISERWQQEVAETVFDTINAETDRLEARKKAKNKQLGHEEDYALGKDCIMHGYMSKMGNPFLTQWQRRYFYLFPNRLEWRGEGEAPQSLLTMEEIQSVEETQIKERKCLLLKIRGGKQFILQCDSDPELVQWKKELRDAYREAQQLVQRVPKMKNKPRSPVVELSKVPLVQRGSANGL
STEP block – blocks human striatal-enriched tyrosine phosphatase. P54829. recombinant STEP, OMFP fluorogenic substrate, fluorescence. inhibition, % at 20 µM. hit rate 0.25% among 360,000;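 active means inhibition at 20 µM, scaled per plate between control wells, above about 37%, limit read from the data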
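System: isolated STEP enzyme; schedule: 20 min enzyme reaction at room temperature, protected from light; medium: Bis-Tris buffer pH 6.0, 2.5 mM DTT, 0.005% Tween 20; signal: fluorescence, 480/540 nm; dosing: single compound dose of 20 µM, 1% DMSO final; also added: OMFP substrate, 25 µM final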
SUMO1 PPI mod – SUMO1-SIM interaction modulation. inhibition, % at 20 µM. hit rate 0.33% among 360,000. SUMO1 binding to a labelled peptide, TR-FRET, 1 h; in the data active means inhibition above about 37%
Scp-1 conf – confirmation of human Scp-1 phosphatase inhibitors | shares compounds with Scp-1 inhibitor | recombinant SCP-1 catalytic domain, phosphate release, malachite green absorbance | inhibition, % at 20 µM | hit rate 61% among 2,500 | AID 540281
MG interference – colorimetric interference in Scp-1 counter-screen; apparent inhibition (interference), % at 20 µM; shares compounds with Scp-1 inhibitor; Colorimetric interference counterscreen, malachite green absorbance 630 nm; 2,500 tested, under 10 active;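 further: compounds added after enzyme reaction finished so only phosphate colour detection is probed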
Scp1 DSF – binds human Scp-1, shifting its melting temperature; thermal shift relative to vanadate control, % at 40 µM; AID 540329; shares compounds with Scp-1 inhibitor; hit rate 25% among 1,500; Recombinant SCP1, Sypro Orange thermal shift Tm;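 active means substances whose mean melting-temperature shift, as a percentage of the reference inhibitor's shift, reaches about 5.3%, limit read from the data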
Numbers stand for hits. Sampled rows, rich in hits. Any-hit rate of the full collection: about 2.2%.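 How the source made its calls, unless noted: active means inhibition of at least 30% at 20 µM; inactive means the rest.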

Results for CN(C(=O)c1ccc(NC(=O)Cc2ccc(NC(=O)C3CCN(C(=O)C4CCCC4)CC3)cc2)cc1)C1CC1 ?
LMPTP block: inactive; Scp-1 inhibitor: inactive; DNMT1 block: inactive; GRK2 inh: inactive; STEP block: inactive; SUMO1 PPI mod: inactive

What do the screens show for `CCN(CC)CCNC(=O)c1ccc(NC(=O)C2CCN(c3ncnc4sc(C)c(C)c34)CC2)cc1`?
LMPTP block: inactive; Scp-1 inhibitor: 112; DNMT1 block: inactive; GRK2 inh: inactive; STEP block: inactive; SUMO1 PPI mod: inactive; Scp-1 conf: inactive; MG interference: inactive

What do the screens show for `CCCS(=O)(=O)NC(=O)C1(C)CCN(C(=O)Cc2ccc(F)cc2)C1` (stereo not drawn)?
LMPTP block: inactive; DNMT1 block: inactive; STEP block: inactive; SUMO1 PPI mod: inactive

Results for CCCc1nc2c(C)cc(Br)cn2c1Cc1ccc(OC)cc1C ?
LMPTP block: inactive; DNMT1 block: inactive; STEP block: inactive; SUMO1 PPI mod: inactive

How did CC(C)(C)c1ccc(CC(=O)N2CCC2(C)C(=O)O)cc1 (stereo not drawn) do in these assays?
LMPTP block: inactive; DNMT1 block: inactive; STEP block: inactive; SUMO1 PPI mod: inactive

What do the screens show for `CSc1ccccc1C(=O)C1CCCN(C(=O)c2cccc(Cn3cccn3)c2)C1` (stereo not drawn)?
LMPTP block: inactive; DNMT1 block: inactive; STEP block: inactive; SUMO1 PPI mod: inactive

How did N/C(=N/OC(=O)c1cccc([N+](=O)[O-])c1)c1cccc([N+](=O)[O-])c1 do in these assays?
LMPTP block: inactive; Scp-1 inhibitor: 95; DNMT1 block: inactive; GRK2 inh: inactive; STEP block: inactive; SUMO1 PPI mod: inactive; Scp-1 conf: 75; MG interference: inactive; Scp1 DSF: 6.6

How did CC(C)(C)c1ccc(OCCNC(=S)Nc2ccccc2)cc1 do in these assays?
LMPTP block: inactive; Scp-1 inhibitor: 57; DNMT1 block: inactive; GRK2 inh: inactive; STEP block: inactive; SUMO1 PPI mod: inactive; Scp-1 conf: inactive; MG interference: inactive

What do the screens show for `Cc1ccc(S(=O)(=O)Nc2ccc(S(=O)(=O)Nc3cc(C)nc(C)n3)cc2)cc1`?
LMPTP block: inactive; Scp-1 inhibitor: inactive; DNMT1 block: inactive; GRK2 inh: inactive; STEP block: inactive; SUMO1 PPI mod: inactive

Results for O=C(O)COc1ccc(Br)cc1/C=N/O ?
LMPTP block: inactive; Scp-1 inhibitor: 59.8; DNMT1 block: inactive; GRK2 inh: inactive; STEP block: inactive; SUMO1 PPI mod: inactive; Scp-1 conf: 51.6; MG interference: inactive; Scp1 DSF: inactive

What do the screens show for `CCN1C(=O)[C@H]2[C@@H](c3ccc(C(F)(F)F)cc3)N[C@]3(CCCN(Cc4ccco4)C3=O)[C@H]2C1=O`?
LMPTP block: inactive; DNMT1 block: inactive; STEP block: inactive; SUMO1 PPI mod: inactive

How did CC(=NN1CC(=O)NC1=O)c1ccc([N+](=O)[O-])o1 do in these assays?
LMPTP block: inactive; Scp-1 inhibitor: inactive; DNMT1 block: inactive; STEP block: inactive; SUMO1 PPI mod: inactive

What do the screens show for `O=c1oc2cc(O)c(Cl)cc2c2ccccc12`?
LMPTP block: inactive; Scp-1 inhibitor: inactive; DNMT1 block: inactive; GRK2 inh: inactive; STEP block: inactive; SUMO1 PPI mod: inactive

Results for CN(CC(=O)Nc1ccc(N2CCOCC2)cc1)CC(=O)Nc1ccc(C(F)(F)F)cc1 ?
LMPTP block: inactive; Scp-1 inhibitor: inactive; DNMT1 block: inactive; GRK2 inh: inactive; STEP block: inactive; SUMO1 PPI mod: inactive

Results for CCCCNC(=O)COC(=O)c1c2c(nc3ccccc13)CCC2 ?
LMPTP block: inactive; Scp-1 inhibitor: 62; DNMT1 block: inactive; GRK2 inh: inactive; STEP block: inactive; SUMO1 PPI mod: inactive; Scp-1 conf: 46; MG interference: inactive; Scp1 DSF: 8.4

Results for CCOc1cc(/C=C2\SC(=O)N(CC(=O)Nc3ccccc3F)C2=O)cc([N+](=O)[O-])c1O ?
LMPTP block: inactive; Scp-1 inhibitor: 85; DNMT1 block: inactive; GRK2 inh: inactive; STEP block: inactive; SUMO1 PPI mod: inactive; Scp-1 conf: 62; MG interference: inactive; Scp1 DSF: 21

How did CCOC(=O)c1ccc(NC(=O)CSc2nnc(-c3cccs3)n2C)cc1 do in these assays?
LMPTP block: inactive; Scp-1 inhibitor: 105; DNMT1 block: inactive; GRK2 inh: inactive; STEP block: inactive; SUMO1 PPI mod: inactive; Scp-1 conf: inactive; MG interference: inactive

How did O=C(CC1SC(N2CCCCC2)=NC1=O)Nc1ccc(C(=O)NCc2ccccc2)cc1 (stereo not drawn) do in these assays?
LMPTP block: inactive; Scp-1 inhibitor: inactive; DNMT1 block: inactive; GRK2 inh: inactive; STEP block: inactive; SUMO1 PPI mod: inactive

Results for CCOC(=O)CN1C(=O)N[C@@H](c2cccs2)C(C(=O)OC)=C1C ?
LMPTP block: inactive; Scp-1 inhibitor: 58; DNMT1 block: inactive; GRK2 inh: inactive; STEP block: inactive; SUMO1 PPI mod: inactive; Scp-1 conf: inactive; MG interference: inactive

How did CCOC(=O)CCC(NC(=O)CCCCC(=O)NC(CCC(=O)OCC)C(=O)OCC)C(=O)OCC (stereo not drawn) do in these assays?
LMPTP block: inactive; Scp-1 inhibitor: inactive; DNMT1 block: inactive; GRK2 inh: inactive; STEP block: inactive; SUMO1 PPI mod: inactive

Results for Cc1ccc(Cl)cc1NC(=O)CSc1sc2c(O)cc(=O)[nH]c2c1C#N ?
LMPTP block: inactive; Scp-1 inhibitor: 56; DNMT1 block: inactive; GRK2 inh: inactive; STEP block: inactive; SUMO1 PPI mod: inactive; Scp-1 conf: 62; MG interference: inactive; Scp1 DSF: 16

Results for O=C(NCc1ccccc1)c1cc(C2CCCN(S(=O)(=O)c3cccs3)C2)on1 (stereo not drawn) ?
LMPTP block: inactive; DNMT1 block: inactive; STEP block: inactive; SUMO1 PPI mod: inactive

How did C=CCOc1ccccc1/C=N/n1nnnc1N do in these assays?
LMPTP block: inactive; Scp-1 inhibitor: inactive; DNMT1 block: inactive; GRK2 inh: inactive; STEP block: inactive; SUMO1 PPI mod: inactive

How did O=[N+]([O-])c1cccc(-c2cc3cccc[n+]3cc2-c2cccc([N+](=O)[O-])c2)c1 do in these assays?
LMPTP block: inactive; Scp-1 inhibitor: inactive; DNMT1 block: inactive; GRK2 inh: inactive; STEP block: inactive; SUMO1 PPI mod: inactive

Results for COc1ccccc1S(=O)(=O)N(C)C[C@@H]1OCc2cnnn2CCCC(=O)N([C@@H](C)CO)C[C@@H]1C ?
LMPTP block: inactive; DNMT1 block: inactive; STEP block: inactive; SUMO1 PPI mod: inactive

From PubChem BioAssay
